Reference: ChEMBL document CHEMBL1139313, “Synthesis and antimalarial activity of new 4-amino-7-chloroquinolyl amides, sulfonamides, ureas and thioureas” (Bioorg Med Chem, 2009)

Legend:
Plasmodium falciparum [1] = experiment: Antimalarial activity against chloroquine-resistant Plasmodium falciparum Dd2 after 72 hrs; type: functional, organism-based; conditions: Dd2, 72 h
How it was run: (§1)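 SYBR Green I growth assay. Sorbitol-synchronized P. falciparum cultures (>95% ring stage) at final 1% hematocrit and 0.5% parasitemia, exposed to drug dilutions in complete medium for 72 h at 37 °C. Dye added, then 1 h at 37 °C; fluorescence read at 490 nm excitation / 530 nm emission. Each dilution run in triplicate; IC50 averaged over ≥2 separate assays. RI relates Dd2 IC50 to HB3 IC50.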

Plasmodium falciparum [2] = experiment: Antimalarial activity against chloroquine-sensitive Plasmodium falciparum HB3 after 72 hrs; type: functional, organism-based; conditions: HB3, 72 h; how it was run: as §1
[3] = Resistant index, IC50 for chloroquine-resistant Plasmodium falciparum Dd2 to IC50 for chloroquine-sensitive Plasmodium falciparum HB3; type: functional; how it was run: as §1

Compound	IC50 (Plasmodium falciparum [1]) [nM]	IC50 (Plasmodium falciparum [2]) [nM]	Ratio IC50 [3]
O=C(NCCCNc1ccnc2cc(Cl)ccc12)c1cc(C(F)(F)F)cc(C(F)(F)F)c1	236	145	1.6
CCN(CCCC(C)Nc1ccnc2cc(Cl)ccc12)CCNS(=O)(=O)c1cccc2c(N(C)C)cccc12 (stereo not given)	260	220	1.2
O=C(NCCCNc1ccnc2cc(Cl)ccc12)c1ccccc1Sc1ccccc1	> 1000	> 1000	
CCN(CCNC(=O)c1c(F)c(F)c(F)c(F)c1F)CCNc1ccnc2cc(Cl)ccc12	314	118	2.7
CCN(CCCNc1ccnc2cc(Cl)ccc12)CCNS(=O)(=O)c1cccc2c(N(C)C)cccc12	411	115	3.6
O=C(NCCCNc1ccnc2cc(Cl)ccc12)C(F)(F)C(F)(F)C(F)(F)C(F)(F)C(F)(F)C(F)(F)C(F)(F)F	197	166	1.2
CN(C)c1cccc2c(S(=O)(=O)NCCCNc3ccnc4cc(Cl)ccc34)cccc12	966	754	1.3
CCN(CCNc1ccnc2cc(Cl)ccc12)CCNS(=O)(=O)c1cccc2cccnc12	443	310	1.4
CCN(CCCCCCNc1ccnc2cc(Cl)ccc12)CCNS(=O)(=O)c1cccc2c(N(C)C)cccc12	147	272	0.5
CCN(CCNc1ccnc2cc(Cl)ccc12)CCNS(=O)(=O)c1cccnc1	512	124	4.1
CCN(CCNc1ccnc2cc(Cl)ccc12)CCNS(=O)(=O)c1cccc2c(N(C)C)cccc12	23	18	1.3
COc1ccccc1NC(=O)NCCCNc1ccnc2cc(Cl)ccc12	539	365	1.5
CCN(CCNC(=O)C(F)(F)C(F)(F)C(F)(F)F)CCNc1ccnc2cc(Cl)ccc12	556	180	3.1
CN(C)c1ccc(NC(=S)NCCCNc2ccnc3cc(Cl)ccc23)c2ccccc12	606	291	2.1
COc1cc([N+](=O)[O-])ccc1NC(=O)NCCCNc1ccnc2cc(Cl)ccc12	> 1000	281	
O=S(=O)(NCCCNc1ccnc2cc(Cl)ccc12)c1ccc(Oc2ccccc2)nc1	> 1000	> 1000	
CC(C)(C)OC(=O)N1CCC[C@H]1C(=O)NCCCNc1ccnc2cc(Cl)ccc12	> 1000	> 1000	
COc1ccc(NC(=S)NCCCNc2ccnc3cc(Cl)ccc23)cc1	353	229	1.5
COc1cc([N+](=O)[O-])ccc1NC(=S)NCCCNc1ccnc2cc(Cl)ccc12	801	208	3.9
CN(C)c1cccc(C(=O)NCCCNc2ccnc3cc(Cl)ccc23)c1	792	449	1.8
O=C(NCCCNc1ccnc2cc(Cl)ccc12)C(F)(F)C(F)(F)C(F)(F)F	277	234	1.2
CCN(CCNC(=O)c1cc(C(F)(F)F)cc(C(F)(F)F)c1)CCNc1ccnc2cc(Cl)ccc12	137	97	1.4
CCN(CCNC(=O)c1ccc(F)cc1NCc1ccccc1)CCNc1ccnc2cc(Cl)ccc12	199	80	2.5
CCN(CC)CCC(=O)NCCNc1ccnc2cc(Cl)ccc12	760	32	24.1
CCN(CCCCCNc1ccnc2cc(Cl)ccc12)CCNS(=O)(=O)c1cccc2c(N(C)C)cccc12	115	70	1.7

Compound	IC50 (Plasmodium falciparum [1]) [nM]	IC50 (Plasmodium falciparum [2]) [nM]	Ratio IC50 [3]
COc1ccc(NC(=O)NCCCNc2ccnc3cc(Cl)ccc23)cc1	596	316	1.9
O=C(NCCCNc1ccnc2cc(Cl)ccc12)c1c(F)c(F)c(F)c(F)c1F	510	276	1.9
CCN(CCNc1ccnc2cc(Cl)ccc12)CCNS(=O)(=O)c1ccc2c(c1)OCCN2C	286	171	1.7
O=C(NCCCNc1ccnc2cc(Cl)ccc12)c1ccccc1SC1CCCCC1	> 1000	> 1000	
CCN(CCNC(=O)C(F)(F)C(F)(F)C(F)(F)C(F)(F)C(F)(F)C(F)(F)C(F)(F)F)CCNc1ccnc2cc(Cl)ccc12	87	72	1.2
CC(C)(C)OC(=O)N[C@@H](CCCCNC(=O)OCc1ccccc1)C(=O)NCCCNc1ccnc2cc(Cl)ccc12	> 1000	902	
O=C(NCCCNc1ccnc2cc(Cl)ccc12)c1cccnc1	> 1000	> 1000	
O=C(NCCCNc1ccnc2cc(Cl)ccc12)c1ccccc1NCCc1ccccc1	> 1000	> 1000	
CCN(CCCCNc1ccnc2cc(Cl)ccc12)CCNS(=O)(=O)c1cccc2c(N(C)C)cccc12	125	82	1.5
CC(C)(C)OC(=O)N[C@@H](Cc1c[nH]c2ccccc12)C(=O)NCCCNc1ccnc2cc(Cl)ccc12	> 1000	479	
O=C(CCc1nc2ccccc2[nH]1)NCCCNc1ccnc2cc(Cl)ccc12	> 1000	756	
CN(C)c1ccc(NC(=O)NCCCNc2ccnc3cc(Cl)ccc23)cc1	674	436	1.6
CN(C)c1ccc(NC(=S)NCCCNc2ccnc3cc(Cl)ccc23)cc1	482	272	1.8
O=C(NCCCNc1ccnc2cc(Cl)ccc12)c1ccc(F)cc1NCc1ccccc1	305	> 1000	
O=C(NCCCNc1ccnc2cc(Cl)ccc12)c1ccc(O)nc1	> 1000	> 1000	
CCN(CC)CCC(=O)NCCCNc1ccnc2cc(Cl)ccc12	559	23	24.4
CCN(CC)CCC(=O)NCCCCNc1ccnc2cc(Cl)ccc12	> 1000	29	
CN1CCOc2cc(S(=O)(=O)NCCCNc3ccnc4cc(Cl)ccc34)ccc21	> 1000	960	
CCN(CC)CCC(=O)NCCCCCCNc1ccnc2cc(Cl)ccc12	385	28	12.9
Nc1ccc(N)c(C(=O)NCCCNc2ccnc3cc(Cl)ccc23)c1	651	179	3.6
CC(C)(C)OC(=O)N[C@H](Cc1c[nH]c2ccccc12)C(=O)NCCCNc1ccnc2cc(Cl)ccc12	764	500	1.5
CCN(CC)CCC(=O)NCCCCCNc1ccnc2cc(Cl)ccc12	672	16	41.2
O=S(=O)(NCCCNc1ccnc2cc(Cl)ccc12)c1cccc2cccnc12	607	453	1.3
O=C(NCCCNc1ccnc2cc(Cl)ccc12)c1ccccc1Nc1cccc2ccccc12	> 1000	> 1000	
CCN(CCNc1ccnc2cc(Cl)ccc12)CCNS(=O)(=O)c1ccc(Oc2ccccc2)nc1	274	140	2
